Experimental data reported in PubChem BioAssay AID651651 (Broad Institute, 2012).
Calls of active or inactive are those of the source.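 Rule for the calls: active = signal-lowering compounds whose fitted half-effect concentration is no more than twice the top tested dose; inconclusive = flat curve with 30 to 70% inhibition, or poor fit; inactive = the rest.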

Assay: quencher artefacts in RAD54 branch migration readout – biochemical, Cy5 label, cherry-picked samples, artefact control for RAD54 inhibitor project, dose response (AID 651651)
Settings: Cy5 DNA fluorescence quench counter-screen; series mostly up to 50 µM
How it was run: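 Material: human RAD54 protein; quantity: 30 nM RAD54 in the enzyme mix; dosing: pinned compound dose series, 10 mM stock solutions; incubation: 60 min reaction at room temperature after substrate addition; measured by: fluorescence of the Cy5-labelled DNA substrate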

SMILES | outcome
O=C(C[C@@H]1C[C@H]2c3cc(NC(=O)CC4CC4)ccc3O[C@H]2[C@@H](CO)O1)NCc1ccc(Cl)cc1 | inactive
C[C@@H]1CN([C@H](C)CO)C(=O)c2cc(NC(=O)Nc3ccc4c(c3)OCO4)ccc2O[C@H]1CN(C)Cc1ccc2c(c1)OCO2 | inactive
COc1ccc(-c2ccc3c(c2)[C@H]2[C@H](CCN2C(=O)Cc2cccnc2)[C@H](CO)N3C)cc1 | inactive
COc1ccc(C#Cc2ccc([C@H]3[C@@H](CO)N4CCCCN(C(=O)Nc5cccc(F)c5)C[C@H]34)cc2)cc1 | inactive
COc1ccc(S(=O)(=O)N(C)C[C@@H]2Oc3ccc(NC(=O)Nc4ccc(C(F)(F)F)cc4)cc3C(=O)N([C@H](C)CO)C[C@H]2C)cc1 | inactive
Cc1ccc(S(=O)(=O)N(C)C[C@@H]2Oc3ccc(NC(=O)Nc4c(C)noc4C)cc3CC(=O)N([C@@H](C)CO)C[C@@H]2C)cc1 | inactive
COc1ccccc1CNC(=O)C[C@@H]1C[C@@H]2c3cc(NC(=O)CN(C)C)ccc3O[C@@H]2[C@@H](CO)O1 | inactive
COc1ccc(S(=O)(=O)N(C)C[C@@H]2Oc3ccc(NC(=O)Nc4ccc5c(c4)OCO5)cc3C(=O)N([C@H](C)CO)C[C@H]2C)cc1 | inactive
CS(=O)(=O)N1[C@@H]2Cn3c(ccc(C4=CCCCC4)c3=O)[C@H]1[C@@H](C(=O)N1CCOCC1)[C@@H]2CO | inactive
COc1ccc(S(=O)(=O)N(C)C[C@@H]2Oc3ccc(NC(=O)Nc4ccc5c(c4)OCO5)cc3C(=O)N([C@@H](C)CO)C[C@H]2C)cc1 | inactive
C[C@@H]1CN([C@@H](C)CO)C(=O)c2cc(NS(=O)(=O)c3cccs3)ccc2O[C@@H]1CN(C)C(=O)Nc1cccc2ccccc12 | inactive
CN1CCN(C(=O)C[C@H]2C[C@@H]3c4cc(NC(=O)Cc5ccncc5)ccc4O[C@@H]3[C@@H](CO)O2)CC1 | inactive
COc1ccc(CN(C)C[C@@H]2Oc3ccc(NC(=O)NC4CCCCC4)cc3C(=O)N([C@@H](C)CO)C[C@H]2C)cc1 | inactive
COc1ccc(CN(C)C[C@@H]2Oc3ccc(NC(=O)Nc4ccc(OC)cc4)cc3C(=O)N([C@@H](C)CO)C[C@H]2C)cc1 | inactive
COc1ccc(NC(=O)Nc2ccc3c(c2)CC(=O)N([C@H](C)CO)C[C@H](C)[C@H](CN(C)S(=O)(=O)c2ccc(OC)cc2)O3)cc1 | inactive
Cc1ccc(S(=O)(=O)N(C)C[C@@H]2Oc3ccc(NC(=O)NC4CCCCC4)cc3CC(=O)N([C@H](C)CO)C[C@@H]2C)cc1 | inactive
COc1ccccc1CNC(=O)C[C@H]1C[C@@H]2c3cc(NC(=O)c4cccnc4)ccc3O[C@@H]2[C@H](CO)O1 | inactive
Cc1noc(C)c1NC(=O)N(C)C[C@H]1Oc2c(NC(=O)Nc3ccc(C(F)(F)F)cc3)cccc2C(=O)N([C@@H](C)CO)C[C@H]1C | inactive
CN(C)CC(=O)Nc1ccc2c(c1)[C@@H]1C[C@H](CC(=O)NC3CCCCC3)O[C@@H](CO)[C@@H]1O2 | inactive
Cc1cc(C(=O)Nc2cccc3c2O[C@H](CN(C)Cc2ccc(C(F)(F)F)cc2)[C@@H](C)CN([C@H](C)CO)C3=O)n(C)n1 | inactive
CO[C@@H]1CN(C)C(=O)c2ccc(NC(C)=O)cc2OC[C@@H](C)N(C(=O)c2ccccn2)C[C@H]1C | inactive
O=S(=O)(c1ccccc1)N1CCCCN2[C@H](CO)[C@H](c3ccc(C#CC4CCCC4)cc3)[C@@H]2C1 | inactive
C[C@H]1CN([C@@H](C)CO)C(=O)c2cc(NS(=O)(=O)c3cccs3)ccc2O[C@@H]1CN(C)C(=O)Nc1cccc2ccccc12 | inactive
COc1ccc(CN(C)C[C@@H]2Oc3ccc(NC(=O)Nc4ccc5c(c4)OCO5)cc3C(=O)N([C@H](C)CO)C[C@H]2C)cc1 | inactive
Cc1noc(C)c1NC(=O)Nc1ccc2c(c1)C(=O)N([C@H](C)CO)C[C@H](C)[C@H](CN(C)S(C)(=O)=O)OCCCC[C@H](C)O2 | inactive
C[C@@H]1CCCCO[C@@H](CN(C)S(C)(=O)=O)[C@H](C)CN([C@H](C)CO)C(=O)c2cc(NC(=O)Nc3ccc4c(c3)OCO4)ccc2O1 | inactive
COc1ccc(S(=O)(=O)N(C)C[C@@H]2Oc3ccc(NC(=O)Nc4ccccc4)cc3CC(=O)N([C@@H](C)CO)C[C@@H]2C)cc1 | inactive
C[C@H]1CCCCO[C@@H](CN(C)C(=O)Nc2ccc3c(c2)OCO3)[C@@H](C)CN([C@@H](C)CO)C(=O)c2cc(NC(=O)Nc3ccc(C(F)(F)F)cc3)ccc2O1 | inactive
CN(C)c1ccc2c(c1)[C@H]1C[C@H](CC(=O)NCCN3CCCCC3)O[C@@H](CO)[C@H]1O2 | inactive
